Test results: ChEMBL document CHEMBL4411326 (J Med Chem, 2019)
Calls of active or inactive are those of the source. No cut-off for these calls is given here.

How the values were obtained:
Rattus norvegicus = species on record: Rattus norvegicus; test: Selectivity ratio of Ki for alpha7* nAChR in rat brain P2 membranes to Ki for alpha4beta2* nAChR in Wistar rat cerebral cortex membranes; type: cell membranes
[1] = molecular target: T1, Neuronal acetylcholine receptor subunit alpha-7 (Rattus norvegicus, UniProt Q05941); test: Displacement of [3H]-methyllycaconitine from alpha7* nAChR in rat brain P2 membranes after 2.5 hrs by liquid scintillation spectrometry; type: cell membranes
[2] = Displacement of [3H]-cytisine from alpha4beta2* nAChR in Wistar rat cerebral cortex membranes after 75 mins; type: cell membranes
[3] = molecular target: Neuronal acetylcholine receptor subunit alpha-7 (Rattus norvegicus) (UniProt Q05941); test: Displacement of [3H]-methyllycaconitine from alpha7* nAChR in rat brain P2 membranes at 1 uM after 2.5 hrs by liquid scintillation spectrometry relative to control; type: cell membranes
Procedure, shortened: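 [3H]-Methyllycaconitine binding on rat brain minus cortex, striatum and cerebellum […]. Percent inhibition measured at 1 μM compound. Four independent experiments in duplicate.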

[4] = (§1) Agonist activity at nAChR in human SH-SY5Y cells assessed as increase in intracellular Ca2+ levels measured every 2 secs for 3 mins by Fluo4AM-fluorescent dye based assay; type: cell-based; details: 0.05 h
Procedure, shortened: (§2)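 SH-SY5Y cells (native nAChRs) in DMEM/F12 with 10% FBS were plated at 5000-10000 cells/well and grown 48-72 h. Cells were loaded with Fluo-4 AM (1.824 μM) and probenecid (1.25 mM). Compound was added just before reading; fluorescence at ex/em 485/535 nm. Mean ± SEM of three independent experiments, each with 5-6 measurements.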

[5] = molecular target: Neuronal acetylcholine receptor subunit alpha-7 (Homo sapiens, UniProt P36544); test: Agonist activity at human alpha7 nAChR expressed in mouse Neuro2a cells co-expressing chaperone NACHO assessed as increase in intracellular Ca2+ levels in presence of PNU120596 by calcium flux assay; type: cell-based
[6] = molecular target: T1, Neuronal acetylcholine receptor subunit alpha-7; test: Agonist activity at rat alpha7 nAChR expressed in Xenopus laevis oocytes after 4 to 5 days at -60 mV holding potential by […] assay; type: cell-based
Procedure, shortened: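 Two-electrode voltage clamp on defolliculated stage V-VI Xenopus laevis oocytes (collagenase 2 mg/mL, 2 h, 21-24 °C, Ca2+-free Barth's, pH 7.6). Oocytes were injected with 9.2 ng cRNA of human α3+β2 (1:1) or rat α7 plus chaperone NACHO (2:1). Agonist applications were separated by 5 min washout in normal frog Ringer's.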

SH-SY5Y = test: as §1; type: cell-based; procedure, shortened: as §2

Neuronal acetylcholine receptor subunit alpha-7 (Homo sapiens, UniProt P36544), sequence (P36544 whole entry): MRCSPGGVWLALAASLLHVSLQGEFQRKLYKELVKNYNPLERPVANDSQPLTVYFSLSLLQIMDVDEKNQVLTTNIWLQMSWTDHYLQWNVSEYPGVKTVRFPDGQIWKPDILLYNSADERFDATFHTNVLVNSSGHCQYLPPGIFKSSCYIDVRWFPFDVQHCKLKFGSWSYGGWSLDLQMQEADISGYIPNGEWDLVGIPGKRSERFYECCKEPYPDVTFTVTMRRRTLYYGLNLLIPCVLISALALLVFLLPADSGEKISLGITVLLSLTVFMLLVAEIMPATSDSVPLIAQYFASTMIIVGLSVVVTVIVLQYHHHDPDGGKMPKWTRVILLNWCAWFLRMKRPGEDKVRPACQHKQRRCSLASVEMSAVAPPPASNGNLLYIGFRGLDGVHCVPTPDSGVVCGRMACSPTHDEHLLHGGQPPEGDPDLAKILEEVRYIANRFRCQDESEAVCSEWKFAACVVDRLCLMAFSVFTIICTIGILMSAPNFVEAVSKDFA
Neuronal acetylcholine receptor subunit alpha-7 (Rattus norvegicus), sequence (Q05941 whole entry): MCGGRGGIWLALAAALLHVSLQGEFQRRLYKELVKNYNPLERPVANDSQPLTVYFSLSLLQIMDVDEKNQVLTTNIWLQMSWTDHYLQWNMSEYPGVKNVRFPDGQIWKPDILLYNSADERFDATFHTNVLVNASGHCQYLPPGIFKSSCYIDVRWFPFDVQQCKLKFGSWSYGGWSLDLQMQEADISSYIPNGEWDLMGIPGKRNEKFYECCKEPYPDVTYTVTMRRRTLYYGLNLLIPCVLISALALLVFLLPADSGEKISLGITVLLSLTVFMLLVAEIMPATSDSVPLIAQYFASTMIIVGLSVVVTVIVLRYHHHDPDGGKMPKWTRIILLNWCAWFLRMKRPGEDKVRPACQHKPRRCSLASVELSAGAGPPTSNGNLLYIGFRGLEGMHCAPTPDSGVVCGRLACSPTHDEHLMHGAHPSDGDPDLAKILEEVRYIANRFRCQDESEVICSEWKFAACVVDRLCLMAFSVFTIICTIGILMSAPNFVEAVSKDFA
T1 sequence (Q05941 whole entry): as above

| SMILES | Ratio Ki (Rattus norvegicus) | Ki [1] [nM] | Ki [2] [nM] | inhibition [3] [%] | EC50 [4] [nM] | EC50 [5] [nM] | EC50 [6] [µM] | Activity (SH-SY5Y) |
| --- | --- | --- | --- | --- | --- | --- | --- | --- |
| CN(C)[C@@H]1[C@@H]2CC[C@@H](C2)[C@H]1c1cccnc1 | > 17 | > 1000 | 59 | 8 | – | – | – | – |
| N[C@@H]1[C@@H]2CC[C@@H](C2)[C@H]1c1ccc(Cl)nc1 | – | 10.5 | 1.31 | – | 220 | 24 | 2.71 | – |
| CN[C@@H]1[C@@H]2CC[C@@H](C2)[C@H]1c1ccc(Cl)nc1 | 37 | 116 | 3.12 | – | – | – | – | – |
| N[C@@H]1[C@H]2CC[C@H](C2)[C@H]1c1ccc(Cl)nc1 | – | 227 | 28 | – | – | – | – | – |
| CN1CCC[C@H]1c1cccnc1 [NICOTINE] | – | – | 2.31 | – | 22500 | – | – | – |
| CN(C)[C@@H]1[C@H]2CC[C@H](C2)[C@H]1c1cccnc1 | > 2 | > 1000 | 554 | 6 | – | – | – | – |
| CN(C)[C@@H]1[C@@H]2CC[C@@H](C2)[C@H]1c1ccc(Cl)nc1 | – | > 1000 | 43 | 33 | – | 6450 | > 10 | inactive |
| N[C@@H]1[C@@H]2CC[C@@H](C2)[C@H]1c1cccnc1 | – | 46 | 2.11 | – | 1920 | 48 | 5.98 | – |
| CN[C@@H]1[C@H]2CC[C@H](C2)[C@H]1c1cccnc1 | – | > 1000 | 206 | 15 | – | – | – | – |
| CN(C)[C@@H]1[C@H]2CC[C@H](C2)[C@H]1c1ccc(Cl)nc1 | – | > 1000 | 294 | 18 | – | – | – | – |
| N[C@@H]1[C@H]2CC[C@H](C2)[C@H]1c1cccnc1 | – | > 1000 | 166 | 30 | – | – | – | – |
| CN[C@@H]1[C@@H]2CC[C@@H](C2)[C@H]1c1cccnc1 | – | 352 | 10.2 | – | – | 2290 | > 10 | inactive |
